The source of these data is ChEMBL document CHEMBL1828621, “Single step synthesis of new fused pyrimidine derivatives and their evaluation as potent Aurora-A kinase inhibitors” (Eur J Med Chem, 2011).

pIC50: −log10 of the molar value. Converted amounts (≈) assume the structure as drawn.

The test system of assay [1] is HCT-116. Nature of the assay: Cytotoxicity against human HCT116 cells assessed as cell survival at 1 ug/ml after 48 hrs by sulforhodamine B method relative to control. The class given is functional. A digest of the protocol:
(§1)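 HCT116 colon tumour cells grown in RPMI 1640 with 5% FBS and 2 mM L-glutamine. Seeded at 10,000 cells/well and held 24 h at 37 °C, 5% CO₂ before dosing. Drugs kept as DMSO stocks at 400-fold the top final concentration, diluted in medium with gentamicin, tested at four concentrations for 48 h. Fixed with cold TCA (final 10%) for 60 min at 4 °C, stained with 0.4% SRB, bound dye dissolved in Tris-EDTA, read on an ELISA reader. Extra plates fixed at dosing served as baseline.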
(In general: Sulforhodamine B stains cellular protein and so reports cell mass.)

A further assay deals with T1, Aurora kinase A (Homo sapiens, UniProt O14965).
T1 sequence (O14965 whole entry): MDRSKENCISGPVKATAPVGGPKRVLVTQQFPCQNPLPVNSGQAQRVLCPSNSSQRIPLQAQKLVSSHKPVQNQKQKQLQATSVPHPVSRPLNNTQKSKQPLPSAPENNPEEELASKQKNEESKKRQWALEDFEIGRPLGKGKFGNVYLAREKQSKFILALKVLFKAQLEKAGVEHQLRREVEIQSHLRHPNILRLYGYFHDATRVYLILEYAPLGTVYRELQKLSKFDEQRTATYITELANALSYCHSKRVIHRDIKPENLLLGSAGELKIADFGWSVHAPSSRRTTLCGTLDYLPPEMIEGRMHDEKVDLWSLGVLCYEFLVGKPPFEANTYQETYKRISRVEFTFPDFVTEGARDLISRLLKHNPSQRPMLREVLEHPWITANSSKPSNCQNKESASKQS
Nature of the assay: Inhibition of GST-tagged Aurora A kinase expressed in insect cells assessed as inhibition of [33P]gamma-ATP incorporation in substrate after 60 mins by scintillation counting. The settings on record: for pIC50: read-out: IC50. In short, it runs like this: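 Reaction: biotinylated CHOCKtide substrate with ATP/[γ-33P]ATP mix, 60 min at room temperature, in 50 mM HEPES pH 7.5, 10 mM MgCl₂, 1 mM DTT, NaVO₃ and 0.2 mg/mL BSA. Stopped with EDTA/ATP plus streptavidin SPA beads; beads floated on 5 M CsCl and counted for phosphate incorporated into substrate.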

Assay [2] has as its system HCT-116. Nature of the assay: Cytotoxicity against human HCT116 cells assessed as cell survival at 2.5 ug/ml after 48 hrs by sulforhodamine B method relative to control. The class given is functional. In short, it runs like this:
as §1

The test system of assay [3] is HCT-116. Nature of the assay: Cytotoxicity against human HCT116 cells assessed as cell survival at 5 ug/ml after 48 hrs by sulforhodamine B method relative to control. The class given is functional. In short, it runs like this:
as §1

Assay [4] concerns HCT-116. Nature of the assay: Cytotoxicity against human HCT116 cells assessed as cell survival at 10 ug/ml after 48 hrs by sulforhodamine B method relative to control. Type of assay: functional. In short, it runs like this:
as §1

Assay [5] has as its system HCT-116. Nature of the assay: Cytotoxicity against human HCT116 cells after 48 hrs by sulforhodamine B method. Type of assay: functional, cell-based. The conditions noted are these: HCT-116, 48 h. In short, it runs like this:
as §1

As to `Cc1cc2ncc(S(=O)(=O)c3ccccc3)c(-c3ccccc3)n2n1`, the Ratio in the assay with HCT-116 [1] turned out to be 0.774; with HCT-116 [2] it was 0.698; in the assay on HCT-116 [3] it was 0.671; in the assay with HCT-116 [4], 0.597. Besides, on Aurora kinase A, the pIC50 was 7.00. This compound yielded a 50% inhibitory concentration (IC50) in the assay with HCT-116 [5] of more than 25 µg/mL.

On to `COc1cccc2c1C(=O)c1c(O)c3c(c(O)c1C2=O)C[C@@](O)(C(=O)CO)C[C@@H]3O[C@H]1C[C@H](N)[C@H](O)[C@H](C)O1` [DOXORUBICIN], for which the Ratio is listed as 0.523 in the assay with HCT-116 [1], 0.439 with HCT-116 [2], 0.42 in the assay with HCT-116 [3] and 0.291 with HCT-116 [4]. For the same compound, the pIC50 on Aurora kinase A was 7.40. Moreover, the midpoint of inhibition with HCT-116 [5], the IC50, lay at 1.3 µg/mL (≈ 2.39 µM).

Turning to `O=S(=O)(c1ccccc1)c1cnc2ncnn2c1-c1ccc(Cl)cc1`, the Ratio is 0.786 with HCT-116 [1], 0.377 in the assay with HCT-116 [2], 0.316 with HCT-116 [3] and 0.243 in the assay on HCT-116 [4]. Besides, at Aurora kinase A, the pIC50 was 5.03. Moreover, in the assay on HCT-116 [5], inhibition was half-maximal at 2.15 µg/mL (≈ 5.8 µM) (IC50).

With `Cc1ccc(-c2c(S(=O)(=O)c3ccccc3)cnc3c(Br)c(-c4ccccc4)nn23)cc1`, the Ratio in the assay on HCT-116 [1] worked out at 1; in the assay on HCT-116 [2] it was 0.701; in the assay with HCT-116 [3], 0.53; in the assay with HCT-116 [4] it was 0.309. Moreover, the values for the IC50 entry at Aurora kinase A and in the assay on HCT-116 [5] were “Not Active” and 14 µg/mL (≈ 27.8 µM), respectively.

Regarding `O=S(=O)(c1ccccc1)c1cnc2nc3ccccc3n2c1-c1ccc(Cl)cc1`, the Ratio in the assay on HCT-116 [1] amounted to 0.95; in the assay with HCT-116 [2], 0.905; in the assay on HCT-116 [3] it was 0.889; in the assay with HCT-116 [4], 0.79. Besides, the results for the half-maximal inhibitory concentration (IC50) result on Aurora kinase A and with HCT-116 [5] were “Not Active” and more than 25 µg/mL, respectively.

As for `O=S(=O)(c1ccccc1)c1cnc2nc3ccccc3n2c1-c1ccccc1`, the Ratio with HCT-116 [1] turned out to be 0.984; with HCT-116 [2] it was 0.885; in the assay with HCT-116 [3] it was 0.845; with HCT-116 [4], 0.82. Further, the IC50 entry on Aurora kinase A is “Not Active”; with HCT-116 [5], more than 25 µg/mL.

As to `O=S(=O)(c1ccccc1)c1cnc2cc(-c3ccccc3)nn2c1-c1ccc(Cl)cc1`, the Ratio came out at 0.987 in the assay with HCT-116 [1], 0.953 in the assay with HCT-116 [2], 0.894 in the assay with HCT-116 [3] and 0.797 in the assay on HCT-116 [4]. Moreover, the half-inhibitory concentration (IC50) result was “Not Active” at Aurora kinase A and more than 25 µg/mL in the assay with HCT-116 [5].

With `O=S(=O)(c1ccccc1)c1cnc2ncnn2c1-c1ccccc1`, the Ratio with HCT-116 [1] is reported as 0.689; in the assay with HCT-116 [2], 0.302; with HCT-116 [3], 0.294; in the assay on HCT-116 [4] it was 0.256. Besides, on Aurora kinase A, the negative-log IC50 (pIC50) is 6.98. This compound also gave an IC50 with HCT-116 [5] of 1.97 µg/mL (≈ 5.86 µM).

Regarding `Cc1ccc(-c2cc3ncc(S(=O)(=O)c4ccccc4)c(-c4ccc(C)cc4)n3n2)cc1`, the Ratio in the assay on HCT-116 [1] stood at 1; in the assay with HCT-116 [2] it was 0.764; in the assay with HCT-116 [3], 0.408; with HCT-116 [4], 0.246. Besides, the half-inhibitory concentration (IC50) result on Aurora kinase A is “Not Active”; in the assay with HCT-116 [5], 10.5 µg/mL (≈ 23.9 µM).

As for `O=S(=O)(c1ccccc1)c1cnc2cc(-c3ccccc3)nn2c1-c1ccccc1`, the Ratio was determined as 0.683 with HCT-116 [1], 0.455 in the assay with HCT-116 [2], 0.43 in the assay on HCT-116 [3] and 0.377 in the assay with HCT-116 [4]. Further, on Aurora kinase A, the pIC50 is 7.29. Besides, 1.27 µg/mL (≈ 3.09 µM) corresponded to half-maximal inhibition with HCT-116 [5] (IC50).

As to `Cc1ccc(-c2c(S(=O)(=O)c3ccccc3)cnc3cc(-c4ccc(Cl)cc4)nn23)cc1`, the Ratio was determined as 1 with HCT-116 [1], 0.665 in the assay with HCT-116 [2], 0.382 with HCT-116 [3] and 0.333 with HCT-116 [4]. The IC50 result was “Not Active” on Aurora kinase A and 9.3 µg/mL (≈ 20.2 µM) with HCT-116 [5].

As for `Cc1ccc(-c2c(S(=O)(=O)c3ccccc3)cnc3cc(-c4ccccc4)nn23)cc1`, the Ratio with HCT-116 [1] was determined as 1; in the assay on HCT-116 [2], 0.745; in the assay with HCT-116 [3] it was 0.701; in the assay with HCT-116 [4], 0.253. Besides, the IC50 result at Aurora kinase A was “Not Active”; in the assay on HCT-116 [5] it was 18 µg/mL (≈ 42.3 µM).

In the case of `Cc1nn2c(-c3ccccc3)c(S(=O)(=O)c3ccccc3)cnc2c1Br`, the Ratio in the assay with HCT-116 [1] is on record as 0.529; with HCT-116 [2], 0.373; in the assay on HCT-116 [3], 0.253; in the assay with HCT-116 [4], 0.183. Further, the IC50 result is “Not Active” on Aurora kinase A and 2.21 µg/mL (≈ 5.16 µM) with HCT-116 [5].

For `COc1ccc(-c2cc3ncc(S(=O)(=O)c4ccccc4)c(-c4ccc(Cl)cc4)n3n2)cc1`, the Ratio with HCT-116 [1] was 0.824; in the assay on HCT-116 [2] it was 0.794; in the assay on HCT-116 [3], 0.778; in the assay with HCT-116 [4], 0.744. The IC50 result on Aurora kinase A was “Not Active”; with HCT-116 [5] it was more than 25 µg/mL.

As to `O=S(=O)(c1ccccc1)c1cnc2c(Br)c(-c3ccccc3)nn2c1-c1ccccc1`, the Ratio in the assay on HCT-116 [1] was found to be 0.629; with HCT-116 [2] it was 0.42; with HCT-116 [3] it was 0.271; with HCT-116 [4] it was 0.24. In addition, the pIC50 at Aurora kinase A was 7.41. The IC50 in the assay with HCT-116 [5] amounted to 1.34 µg/mL (≈ 2.73 µM).

For `O=S(=O)(c1ccccc1)c1cnc2cc(-c3ccc(Cl)cc3)nn2c1-c1ccccc1`, the Ratio in the assay with HCT-116 [1] is reported as 0.56; with HCT-116 [2] it was 0.508; in the assay on HCT-116 [3] it was 0.42; with HCT-116 [4], 0.42. The negative-log IC50 (pIC50) on Aurora kinase A is 6.92. Besides, inhibition with HCT-116 [5] was half-maximal at 1.64 µg/mL (≈ 3.68 µM) (IC50).

Consider `COc1ccc(-c2cc3ncc(S(=O)(=O)c4ccccc4)c(-c4ccccc4)n3n2)cc1`, for which the Ratio in the assay on HCT-116 [1] is listed as 0.516; in the assay with HCT-116 [2], 0.436; in the assay on HCT-116 [3], 0.288; with HCT-116 [4], 0.217. The pIC50 at Aurora kinase A was 7.60. This compound also had an IC50 in the assay with HCT-116 [5] of 1.28 µg/mL (≈ 2.9 µM).

In the case of `O=S(=O)(c1ccccc1)c1cnc2nc3ccccc3n2c1-c1ccc(Br)cc1`, the Ratio with HCT-116 [1] is 1; with HCT-116 [2] it was 0.748; in the assay with HCT-116 [3], 0.624; in the assay on HCT-116 [4] it was 0.209. The figures for the half-inhibitory concentration (IC50) result at Aurora kinase A and in the assay with HCT-116 [5] were “Not Active” and 16.3 µg/mL (≈ 35.1 µM), respectively.

Broadly, the pIC50 is −log10 of the IC50, conventionally taken in molar units. By IC50 is commonly meant the point on the concentration scale where inhibition reaches its midpoint.
